Laboratory results reported in ChEMBL document CHEMBL3098071, “Synthesis and evaluation of novel azoles as potent antifungal agents” (2014).
Converted amounts (≈) assume the structure as drawn.

Tests used:
Assay type in all cases: functional
Candida albicans [1] = assay: Ratio of voriconazole MIC80 to compound MIC80 for Candida albicans SC5314
Candida albicans [2] = assay: Ratio of itraconazole MIC80 to compound MIC80 for Candida albicans SC5314
Nannizzia gypsea = assay: Antimicrobial activity against Microsporum gypseum by broth microdilution method
Aspergillus fumigatus = assay: Antimicrobial activity against Aspergillus fumigatus by broth microdilution method
Trichophyton rubrum = assay: Antimicrobial activity against Trichophyton rubrum by broth microdilution method
Nakaseomyces glabratus [3] = assay: Antimicrobial activity against Candida glabrata by broth microdilution method
Cryptococcus neoformans = assay: Antimicrobial activity against Cryptococcus neoformans after 72 hrs by broth microdilution method
Method in brief: (§1)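 Broth microdilution in 96-well plates following NCCLS methods. Compounds were dissolved in DMSO, serially diluted in growth medium, inoculated and incubated at 35°C. MIC read at 24 h for Candida albicans and at 72 h for Cryptococcus neoformans. MIC80 is the first well with about 80% less growth than the drug-free well. Values are means of three replicate tests.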

Candida parapsilosis = assay: Antimicrobial activity against Candida parapsilosis by broth microdilution method; settings: Lodderomyces parapsilosis
Candida albicans [4] = assay: Antimicrobial activity against Candida albicans SC5314 after 24 hrs by broth microdilution method; settings: SC5314, 24 h; method in brief: as §1
Candida albicans [5] = assay: Antimicrobial activity against Candida albicans Y0109 after 24 hrs by broth microdilution method; settings: Y0109, 24 h; method in brief: as §1
Nakaseomyces glabratus [6] = assay: Ratio of ketoconazole MIC80 to compound MIC80 for Candida glabrata
Nakaseomyces glabratus [7] = assay: Ratio of fluconazole MIC80 to compound MIC80 for Candida glabrata
Nakaseomyces glabratus [8] = assay: Ratio of itraconazole MIC80 to compound MIC80 for Candida glabrata
Nakaseomyces glabratus [9] = assay: Ratio of voriconazole MIC80 to compound MIC80 for Candida glabrata

| SMILES | MIC80 (Nannizzia gypsea) [µg/mL] | MIC80 (Aspergillus fumigatus) [µg/mL] | MIC80 (Trichophyton rubrum) [µg/mL] | MIC80 (Nakaseomyces glabratus [3]) [µg/mL] | MIC80 (Cryptococcus neoformans) [µg/mL] | MIC80 (Candida parapsilosis) [µg/mL] | MIC80 (Candida albicans [4]) [µg/mL] | MIC80 (Candida albicans [5]) [µg/mL] | Ratio (Candida albicans [1]) | Ratio (Candida albicans [2]) | Ratio (Nakaseomyces glabratus [6]) | Ratio (Nakaseomyces glabratus [7]) | Ratio (Nakaseomyces glabratus [8]) | Ratio (Nakaseomyces glabratus [9]) |
| --- | --- | --- | --- | --- | --- | --- | --- | --- | --- | --- | --- | --- | --- | --- |
| OC(CN1CCN(CCCSc2nnc(-c3ccc(Cl)cc3)o2)CC1)(Cn1cncn1)c1ccc(F)cc1F (stereo not drawn) | 4 (≈ 6.94 µM) | > 64 | 0.25 (≈ 0.434 µM) | 0.0625 (≈ 0.108 µM) | 0.0625 (≈ 0.108 µM) | 0.0625 (≈ 0.108 µM) | 0.0039 (≈ 0.00677 µM) | 0.0625 (≈ 0.108 µM) | 16 |  |  |  |  |  |
| OC(CN1CCN(CCCSc2nnc(-c3ccccc3Br)o2)CC1)(Cn1cncn1)c1ccc(F)cc1F (stereo not drawn) | 0.25 (≈ 0.403 µM) | > 64 | 0.25 (≈ 0.403 µM) | 0.0625 (≈ 0.101 µM) | 0.0625 (≈ 0.101 µM) | 0.0625 (≈ 0.101 µM) | 0.0156 (≈ 0.0251 µM) | 0.0625 (≈ 0.101 µM) |  |  |  |  |  |  |
| OC(CN1CCN(CCCSc2nnc(-c3cccc(Br)c3)o2)CC1)(Cn1cncn1)c1ccc(F)cc1F (stereo not drawn) | 1 (≈ 1.61 µM) | > 64 | 0.25 (≈ 0.403 µM) | 0.0039 (≈ 0.00629 µM) | 0.25 (≈ 0.403 µM) | 0.25 (≈ 0.403 µM) | 0.0625 (≈ 0.101 µM) | 0.0625 (≈ 0.101 µM) |  |  | 2051 | 256 | 32 | 16 |
| OC(CN1CCN(CCCSc2nnc(-c3ccc(Br)cc3)o2)CC1)(Cn1cncn1)c1ccc(F)cc1F (stereo not drawn) | 0.25 (≈ 0.403 µM) | > 64 | 0.25 (≈ 0.403 µM) | 0.0156 (≈ 0.0251 µM) | 0.25 (≈ 0.403 µM) | 0.0625 (≈ 0.101 µM) | 0.0625 (≈ 0.101 µM) | 0.0625 (≈ 0.101 µM) |  |  |  |  |  |  |
| Cc1cccc(-c2nnc(SCCCN3CCN(CC(O)(Cn4cncn4)c4ccc(F)cc4F)CC3)o2)c1 (stereo not drawn) | 1 (≈ 1.8 µM) | > 64 | 1 (≈ 1.8 µM) | 1 (≈ 1.8 µM) | 1 (≈ 1.8 µM) | 4 (≈ 7.2 µM) | 0.125 (≈ 0.225 µM) | 0.25 (≈ 0.45 µM) |  |  |  |  |  |  |
| COc1ccccc1-c1nnc(SCCCN2CCN(CC(O)(Cn3cncn3)c3ccc(F)cc3F)CC2)o1 (stereo not drawn) | 16 (≈ 28 µM) | > 64 | 0.25 (≈ 0.437 µM) | 1 (≈ 1.75 µM) | 4 (≈ 7 µM) | 16 (≈ 28 µM) | 0.25 (≈ 0.437 µM) | 0.125 (≈ 0.219 µM) |  |  |  |  |  |  |
| COc1cccc(-c2nnc(SCCCN3CCN(CC(O)(Cn4cncn4)c4ccc(F)cc4F)CC3)o2)c1 (stereo not drawn) | 0.25 (≈ 0.437 µM) | > 64 | 0.0625 (≈ 0.109 µM) | 0.25 (≈ 0.437 µM) | 0.25 (≈ 0.437 µM) | 0.25 (≈ 0.437 µM) | 0.25 (≈ 0.437 µM) | 0.25 (≈ 0.437 µM) |  |  |  |  |  |  |
| O=[N+]([O-])c1ccccc1-c1nnc(SCCCN2CCN(CC(O)(Cn3cncn3)c3ccc(F)cc3F)CC2)o1 (stereo not drawn) | 0.25 (≈ 0.426 µM) | > 64 | 0.25 (≈ 0.426 µM) | 0.25 (≈ 0.426 µM) | 0.125 (≈ 0.213 µM) | 0.125 (≈ 0.213 µM) | 0.125 (≈ 0.213 µM) | 0.25 (≈ 0.426 µM) |  |  |  |  |  |  |

Further lines, with some results ahead:

| MIC80 (Nannizzia gypsea) [µg/mL] | MIC80 (Aspergillus fumigatus) [µg/mL] | MIC80 (Trichophyton rubrum) [µg/mL] | MIC80 (Nakaseomyces glabratus [3]) [µg/mL] | MIC80 (Cryptococcus neoformans) [µg/mL] | MIC80 (Candida parapsilosis) [µg/mL] | MIC80 (Candida albicans [4]) [µg/mL] | MIC80 (Candida albicans [5]) [µg/mL] | SMILES | Ratio (Candida albicans [1]) | Ratio (Candida albicans [2]) | Ratio (Nakaseomyces glabratus [6]) | Ratio (Nakaseomyces glabratus [7]) | Ratio (Nakaseomyces glabratus [8]) | Ratio (Nakaseomyces glabratus [9]) |
| --- | --- | --- | --- | --- | --- | --- | --- | --- | --- | --- | --- | --- | --- | --- |
| 1 (≈ 1.74 µM) | > 64 | 0.0625 (≈ 0.108 µM) | 0.25 (≈ 0.434 µM) | 0.0625 (≈ 0.108 µM) | 0.25 (≈ 0.434 µM) | 0.0039 (≈ 0.00677 µM) | 0.0039 (≈ 0.00677 µM) | OC(CN1CCN(CCCSc2nnc(-c3cccc(Cl)c3)o2)CC1)(Cn1cncn1)c1ccc(F)cc1F (stereo not drawn) | 16 | 64 |  |  |  |  |
| 0.25 (≈ 0.45 µM) | > 64 | 0.25 (≈ 0.45 µM) | 0.125 (≈ 0.225 µM) | 0.125 (≈ 0.225 µM) | 0.125 (≈ 0.225 µM) | 0.25 (≈ 0.45 µM) | 0.25 (≈ 0.45 µM) | Cc1ccccc1-c1nnc(SCCCN2CCN(CC(O)(Cn3cncn3)c3ccc(F)cc3F)CC2)o1 (stereo not drawn) |  |  |  |  |  |  |
| 1 (≈ 1.8 µM) | > 64 | 1 (≈ 1.8 µM) | 0.25 (≈ 0.45 µM) | 1 (≈ 1.8 µM) | 0.025 (≈ 0.045 µM) | 0.25 (≈ 0.45 µM) | 0.125 (≈ 0.225 µM) | Cc1ccc(-c2nnc(SCCCN3CCN(CC(O)(Cn4cncn4)c4ccc(F)cc4F)CC3)o2)cc1 (stereo not drawn) |  |  |  |  |  |  |
| 0.25 (≈ 0.437 µM) | > 64 | 0.25 (≈ 0.437 µM) | 0.25 (≈ 0.437 µM) | 0.25 (≈ 0.437 µM) | 0.25 (≈ 0.437 µM) | 0.25 (≈ 0.437 µM) | 0.25 (≈ 0.437 µM) | COc1ccc(-c2nnc(SCCCN3CCN(CC(O)(Cn4cncn4)c4ccc(F)cc4F)CC3)o2)cc1 (stereo not drawn) |  |  |  |  |  |  |
